Active and inactive are the calls of the source. No cut-off for these calls is given here.
Key:
[1] = target: T1, Histone deacetylase 7 (Homo sapiens) (UniProt Q8WUI4); assay: Inhibition of HDAC7 (unknown origin)
T1 sequence (whole entry): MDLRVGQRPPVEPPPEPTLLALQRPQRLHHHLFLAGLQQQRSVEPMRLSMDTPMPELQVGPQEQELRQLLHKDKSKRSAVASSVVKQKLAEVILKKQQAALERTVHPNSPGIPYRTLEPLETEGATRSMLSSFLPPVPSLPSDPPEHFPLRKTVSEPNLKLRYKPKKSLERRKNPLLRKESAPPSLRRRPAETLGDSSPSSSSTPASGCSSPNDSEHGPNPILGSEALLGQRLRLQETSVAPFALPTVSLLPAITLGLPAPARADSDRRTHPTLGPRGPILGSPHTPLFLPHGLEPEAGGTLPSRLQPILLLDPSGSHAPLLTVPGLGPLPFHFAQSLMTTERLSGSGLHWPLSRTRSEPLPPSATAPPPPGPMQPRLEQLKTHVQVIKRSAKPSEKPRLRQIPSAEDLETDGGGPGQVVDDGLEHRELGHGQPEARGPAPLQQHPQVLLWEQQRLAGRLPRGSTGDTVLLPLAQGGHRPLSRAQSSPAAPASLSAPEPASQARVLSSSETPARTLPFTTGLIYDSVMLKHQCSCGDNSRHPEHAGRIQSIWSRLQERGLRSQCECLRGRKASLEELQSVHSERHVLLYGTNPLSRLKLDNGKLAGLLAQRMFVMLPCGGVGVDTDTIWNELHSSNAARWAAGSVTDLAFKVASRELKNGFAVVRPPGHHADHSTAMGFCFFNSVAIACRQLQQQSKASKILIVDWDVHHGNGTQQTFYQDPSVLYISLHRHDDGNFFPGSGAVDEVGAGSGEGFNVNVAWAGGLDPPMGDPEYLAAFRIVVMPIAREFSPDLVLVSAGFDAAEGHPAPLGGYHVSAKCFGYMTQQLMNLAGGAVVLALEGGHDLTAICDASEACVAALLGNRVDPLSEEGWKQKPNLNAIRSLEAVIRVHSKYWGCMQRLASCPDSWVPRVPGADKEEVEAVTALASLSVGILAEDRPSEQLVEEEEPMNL

Plasma = assay: Metabolic stability in mouse plasma; assay type: ADME, cell-free
[2] = target: T2, NAD-dependent protein deacetylase sirtuin-2 (Homo sapiens) (UniProt Q8IXJ6); assay: Inhibition of His-tagged human recombinant SIRT2 expressed in Escherichia coli at 20 uM using Cbz-Lys(Ac)-AMC as substrate by fluorescence assay
T2 sequence (whole entry): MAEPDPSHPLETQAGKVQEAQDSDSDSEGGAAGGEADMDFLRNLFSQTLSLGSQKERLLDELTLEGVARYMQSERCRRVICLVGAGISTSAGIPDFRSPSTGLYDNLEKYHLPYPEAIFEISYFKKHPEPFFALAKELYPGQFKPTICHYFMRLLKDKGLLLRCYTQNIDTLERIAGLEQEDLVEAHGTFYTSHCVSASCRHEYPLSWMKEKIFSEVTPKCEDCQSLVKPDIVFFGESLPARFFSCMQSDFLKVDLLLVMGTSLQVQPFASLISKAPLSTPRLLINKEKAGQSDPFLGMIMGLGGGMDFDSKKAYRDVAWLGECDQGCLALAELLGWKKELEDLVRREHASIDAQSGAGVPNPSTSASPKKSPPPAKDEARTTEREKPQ
Summary of the method: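 Fluorescence deacetylase assay with in-house Cbz-Lys(Ac)-AMC substrate. Values are means of three experiments on racemic material. Single-point lines were tested at 20 µM, and less than 20% inhibition was scored as no inhibition.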

[3] = target: T3, NAD-dependent protein deacetylase sirtuin-1 (Homo sapiens, UniProt Q96EB6); assay: Inhibition of His-tagged human recombinant SIRT1 expressed in Escherichia coli using Cbz-Lys(Ac)-AMC as substrate by fluorescence assay
T3 sequence (Q96EB6 whole entry): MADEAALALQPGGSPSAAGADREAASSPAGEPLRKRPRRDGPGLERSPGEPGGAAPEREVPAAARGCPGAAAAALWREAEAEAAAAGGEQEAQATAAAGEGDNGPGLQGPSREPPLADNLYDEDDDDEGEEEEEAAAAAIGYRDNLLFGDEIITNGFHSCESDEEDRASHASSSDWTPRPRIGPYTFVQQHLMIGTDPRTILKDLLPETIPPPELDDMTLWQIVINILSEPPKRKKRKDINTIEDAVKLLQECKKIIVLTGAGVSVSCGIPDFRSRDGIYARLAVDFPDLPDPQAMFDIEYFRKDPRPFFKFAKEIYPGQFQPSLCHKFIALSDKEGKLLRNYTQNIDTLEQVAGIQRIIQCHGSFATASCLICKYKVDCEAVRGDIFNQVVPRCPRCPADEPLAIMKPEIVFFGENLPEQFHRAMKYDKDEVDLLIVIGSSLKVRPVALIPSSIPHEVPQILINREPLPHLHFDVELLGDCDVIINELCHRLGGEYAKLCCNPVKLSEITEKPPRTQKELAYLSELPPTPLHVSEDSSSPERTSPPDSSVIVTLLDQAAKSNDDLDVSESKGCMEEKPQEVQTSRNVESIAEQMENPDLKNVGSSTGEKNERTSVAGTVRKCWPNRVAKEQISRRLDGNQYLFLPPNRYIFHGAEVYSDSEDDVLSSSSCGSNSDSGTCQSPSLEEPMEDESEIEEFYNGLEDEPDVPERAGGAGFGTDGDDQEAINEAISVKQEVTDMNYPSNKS

[4] = target: T4, NAD-dependent protein deacetylase sirtuin-1 (Homo sapiens) (UniProt Q96EB6); assay: Inhibition of SIRT1-mediated endogenous p53 deacetylase activity in human Namalwa cells assessed as concentration required to […] to twice the basal level after 3 hrs by ELISA; assay type: cell-based
T4 sequence (whole entry): T3 sequence (Q96EB6 whole entry)
Summary of the method: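 Namalwa cells, 50,000/well, were exposed 3 h at 37 °C, 5% CO2, to 0.005–50 µM final (0.95% DMSO). Lysates were ELISA-captured on anti-p53 (DO-1), probed overnight with anti-acetyl-Lys382-p53, then HRP conjugate and Amplex Red (15 min; ex 550/em 610 nm). IC2xB is the concentration doubling basal (lowest) fluorescence. Means of three experiments.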

[5] = Oral bioavailability in rat; assay type: ADME, organism-based; details: in vivo
[6] = Half life in rat; assay type: ADME, organism-based; details: in vivo
Histone deacetylase 1 = Histone deacetylase 1 (Homo sapiens, UniProt Q13547); assay: Inhibition of HDAC1 (unknown origin)
Histone deacetylase 1, sequence (Q13547 whole entry): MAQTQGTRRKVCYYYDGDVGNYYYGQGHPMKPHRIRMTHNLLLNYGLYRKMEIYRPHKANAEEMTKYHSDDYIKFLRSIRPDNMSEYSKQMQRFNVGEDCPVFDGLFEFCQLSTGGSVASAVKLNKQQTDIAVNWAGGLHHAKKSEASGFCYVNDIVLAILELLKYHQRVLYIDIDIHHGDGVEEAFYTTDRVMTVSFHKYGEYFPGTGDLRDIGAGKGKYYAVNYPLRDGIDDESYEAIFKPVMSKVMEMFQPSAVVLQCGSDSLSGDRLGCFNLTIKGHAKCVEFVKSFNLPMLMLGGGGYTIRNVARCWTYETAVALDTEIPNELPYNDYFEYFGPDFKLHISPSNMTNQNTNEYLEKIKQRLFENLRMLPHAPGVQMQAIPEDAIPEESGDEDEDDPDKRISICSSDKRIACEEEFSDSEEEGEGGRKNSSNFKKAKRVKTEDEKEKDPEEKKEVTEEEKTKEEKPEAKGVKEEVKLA

[7] = Clearance in rat; assay type: ADME, organism-based; details: in vivo
[8] = target: T5, NAD-dependent protein deacetylase sirtuin-2 (Homo sapiens, UniProt Q8IXJ6); assay: Inhibition of His-tagged human recombinant SIRT2 expressed in Escherichia coli using Cbz-Lys(Ac)-AMC as substrate by fluorescence assay
T5 sequence (Q8IXJ6 whole entry): T2 sequence (whole entry)

[9] = target: Histone deacetylase 4 (Homo sapiens) (UniProt P56524); assay: Inhibition of HDAC4 (unknown origin) at 20 uM
Histone deacetylase 4 (Homo sapiens), sequence (P56524 whole entry): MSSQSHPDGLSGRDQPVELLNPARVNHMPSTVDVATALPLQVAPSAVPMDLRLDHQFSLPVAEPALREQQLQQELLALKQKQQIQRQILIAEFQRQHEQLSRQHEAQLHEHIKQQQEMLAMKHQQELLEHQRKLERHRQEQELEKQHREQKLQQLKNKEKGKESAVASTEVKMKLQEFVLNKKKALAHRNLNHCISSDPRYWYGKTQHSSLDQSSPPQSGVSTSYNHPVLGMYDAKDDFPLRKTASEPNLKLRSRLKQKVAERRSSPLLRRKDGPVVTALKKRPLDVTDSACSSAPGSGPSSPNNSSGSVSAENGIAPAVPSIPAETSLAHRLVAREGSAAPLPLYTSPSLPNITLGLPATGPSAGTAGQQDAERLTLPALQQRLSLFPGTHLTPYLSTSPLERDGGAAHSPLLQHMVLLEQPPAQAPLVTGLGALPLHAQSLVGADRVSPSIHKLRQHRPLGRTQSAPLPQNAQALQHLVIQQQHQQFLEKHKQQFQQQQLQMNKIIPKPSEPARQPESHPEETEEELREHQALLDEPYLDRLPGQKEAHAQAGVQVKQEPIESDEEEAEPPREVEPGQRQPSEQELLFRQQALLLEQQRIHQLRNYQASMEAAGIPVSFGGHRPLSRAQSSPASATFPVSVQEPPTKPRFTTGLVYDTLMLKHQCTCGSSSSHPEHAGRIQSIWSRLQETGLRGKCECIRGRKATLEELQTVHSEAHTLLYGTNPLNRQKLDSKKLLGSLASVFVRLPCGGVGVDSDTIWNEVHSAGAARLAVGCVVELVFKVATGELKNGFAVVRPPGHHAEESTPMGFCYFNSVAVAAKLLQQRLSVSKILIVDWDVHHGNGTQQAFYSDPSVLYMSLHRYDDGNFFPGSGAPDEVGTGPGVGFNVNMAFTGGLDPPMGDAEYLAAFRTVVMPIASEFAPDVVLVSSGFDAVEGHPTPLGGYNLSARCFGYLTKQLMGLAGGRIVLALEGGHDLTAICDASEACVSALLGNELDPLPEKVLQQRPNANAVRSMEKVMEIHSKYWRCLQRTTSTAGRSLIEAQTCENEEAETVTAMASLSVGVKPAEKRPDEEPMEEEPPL

[10] = target: Histone deacetylase 5 (Homo sapiens) (UniProt Q9UQL6); assay: Inhibition of HDAC5 (unknown origin) at 20 uM
Histone deacetylase 5 (Homo sapiens), sequence (Q9UQL6 whole entry): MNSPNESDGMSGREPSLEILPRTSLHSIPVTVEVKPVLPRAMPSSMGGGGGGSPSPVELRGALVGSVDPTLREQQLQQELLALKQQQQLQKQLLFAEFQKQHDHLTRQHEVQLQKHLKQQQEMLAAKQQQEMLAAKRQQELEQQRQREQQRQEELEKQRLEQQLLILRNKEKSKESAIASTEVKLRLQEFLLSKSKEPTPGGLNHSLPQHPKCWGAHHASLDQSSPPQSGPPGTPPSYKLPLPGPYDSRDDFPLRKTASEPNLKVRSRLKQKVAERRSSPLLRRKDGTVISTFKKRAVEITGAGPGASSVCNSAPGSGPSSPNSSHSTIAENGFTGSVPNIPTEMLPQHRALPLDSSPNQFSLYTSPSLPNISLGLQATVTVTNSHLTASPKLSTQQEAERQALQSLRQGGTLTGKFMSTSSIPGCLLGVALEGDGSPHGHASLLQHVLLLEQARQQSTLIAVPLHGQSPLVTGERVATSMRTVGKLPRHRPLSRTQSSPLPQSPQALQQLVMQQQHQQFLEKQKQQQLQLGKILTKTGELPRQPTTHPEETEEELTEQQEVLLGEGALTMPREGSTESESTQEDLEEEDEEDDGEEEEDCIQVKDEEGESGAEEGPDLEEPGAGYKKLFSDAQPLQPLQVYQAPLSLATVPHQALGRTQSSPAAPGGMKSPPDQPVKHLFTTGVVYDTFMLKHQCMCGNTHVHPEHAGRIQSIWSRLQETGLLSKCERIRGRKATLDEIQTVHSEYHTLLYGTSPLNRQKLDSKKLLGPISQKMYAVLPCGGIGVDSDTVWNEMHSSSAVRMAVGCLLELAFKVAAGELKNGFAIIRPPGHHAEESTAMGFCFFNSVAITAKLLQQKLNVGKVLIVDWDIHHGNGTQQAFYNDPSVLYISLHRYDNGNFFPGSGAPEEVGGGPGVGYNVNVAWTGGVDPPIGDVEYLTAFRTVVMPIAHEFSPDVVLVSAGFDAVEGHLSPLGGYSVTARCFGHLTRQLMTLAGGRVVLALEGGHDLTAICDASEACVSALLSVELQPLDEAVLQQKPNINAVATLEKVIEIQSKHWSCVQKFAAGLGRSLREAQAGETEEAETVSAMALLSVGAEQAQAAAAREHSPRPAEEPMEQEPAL

inhibition [1] | Stability (Plasma) | inhibition [2] [%] | IC50 [3] [µM] | INH [4] [µM] | bioavailability [5] [%] | half-life [6] [h] | inhibition (Histone deacetylase 1) | clearance [7] [L/h/kg] | IC50 [8] [µM] | inhibition [9] | inhibition [10] | IC50 (Histone deacetylase 1) [µM] | SMILES
inactive | Stable | 43 | 1 | 0.5 | 20 | 1.1 | inactive | 1.8 |  |  |  |  | NC(=O)C1CCCc2c(-c3ccc(Cl)cc3)n[nH]c21 (racemic)
inactive | Stable |  | 0.8 | 1.2 | 23 | 5.1 | inactive | 0.3 | 1.7 |  |  |  | CC1(C)Cc2c(-c3ccc(Cl)cc3)n[nH]c2C(C(N)=O)C1 (racemic)
 |  |  | 1.2 | 1.2 |  |  |  |  | 14.8 | inactive | inactive | > 10 | NC(=O)C1CCCc2c(-c3ccc(Cl)c(Cl)c3)n[nH]c21 (racemic)
